The term solubility denotes how much of the substance goes into solution per volume. The term logD denotes lipophilicity at a set pH, counting ionised and neutral species. A word on the efflux ratio: it is the permeability from basolateral to apical divided by that in the opposite direction, in the common usage. The MIC is the lowest concentration found to suppress growth. What is called Papp A→B is the apparent permeability from the apical to the basolateral side of a cell layer. What is called Papp B→A is how fast a substance crosses the layer from the basolateral side.

A short description of data set [1]: Aqueous solubility of the compound in PBS buffer at pH 7.4 by HPLC analysis. In kind it is physicochemical. In outline:
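Solubility is measured in phosphate-buffered saline at pH 7.4 and quantified against a calibration curve whose highest point is 200 μM, so the upper reportable value is >200 μM.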

The nature of data set [2]: Distribution coefficient between 1-Octanol and PBS buffer, logD of the compound at pH 7.4 incubated for 140 mins by HPLC anlaysis. It counts as physicochemical. Conditions: 1-octanol/PBS buffer.
A short description of data set [3]: Distribution coefficient between 1-Octanol and PBS buffer, logD of the compound at pH 6.5 incubated for 140 mins by HPLC anlaysis. The settings on record: 1-octanol/PBS buffer. It counts as physicochemical.
Data set [4] is described as follows: Efflux ratio of apparent permeability across basolateral to apical over apical to basolateral side in human Caco2 cells. The settings on record: Caco-2. In kind it is ADME, cell-based. The method in brief:
(§1)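 Caco-2 monolayer transport measured in both directions, apical→basolateral and basolateral→apical, and reported as apparent permeability (×10–6 cm/s). Efflux ratio is calculated as Papp B→A divided by Papp A→B.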
In general terms: Caco-2 cells form a polarised layer with tight junctions and transporters.

In data set [5] the test system is Enterococcus faecium. The data set can be described thus: Antibacterial activity against Enterococcus faecium HM-952 assessed as inhibition of bacterial growth incubated for 18 to 20 hrs by broth microdilution assay. It counts as functional. The settings on record: time 18-20 hrs. (In broth dilution the organism is exposed to a series of concentrations in liquid medium.)

The subject of data set [6] is Enterococcus faecium. The data set can be described thus: Antibacterial activity against vancomycin-resistant Enterococcus faecium HM-952 infected in C57BL/6 mouse assessed as log reduction in bacterial colony forming unit in feces at 20 mg/kg,po qd measured after 3 days of administration. It counts as functional. Conditions: time 3 day. In outline: (§2)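 C57BL/6 mice given ampicillin in drinking water (0.5 g/L) for 7 days, then gavaged orally with 5.39 × 10^8 CFU/mL E. faecium HM-952. Colonization was allowed for 7 days. Randomized groups (n = 7) got 20 mg/kg by oral gavage once daily for 8 days. Vehicle was dimethylacetamide:20% propylene glycol:40% PEG 400:30% PBS. Fecal CFU was counted on days 0, 3, 5 and 7, and ileal and cecal CFU at day 9 after euthanasia. Comparison was against vehicle.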

Data set [7] relates to Enterococcus faecium. As to the kind of experiment: Antibacterial activity against vancomycin-resistant Enterococcus faecium HM-952 infected in C57BL/6 mouse assessed as reduction in bacterial burden in feces at 20 mg/kg,po qd measured after 3 days of administration. It counts as functional. On the set-up: scale not given: the % may be the effect or the level left. The method in brief:
as §2

Data set [8] relates to Enterococcus faecium. The data set can be described thus: Antibacterial activity against vancomycin-resistant Enterococcus faecium HM-952 infected in C57BL/6 mouse assessed as log reduction in bacterial colony forming unit in feces at 20 mg/kg,po qd measured after 5 days of administration. It counts as functional. The settings on record: time 5 day. In outline: as §2
Data set [9] deals with Enterococcus faecium. The data set can be described thus: Antibacterial activity against vancomycin-resistant Enterococcus faecium HM-952 infected in C57BL/6 mouse assessed as reduction in bacterial burden in feces at 20 mg/kg,po qd measured after 5 days of administration. Further details: scale not given: the % may be the effect or the level left. It counts as functional. The method in brief: as §2

Data set [10] concerns Enterococcus faecium. As to the kind of experiment: Antibacterial activity against vancomycin-resistant Enterococcus faecium HM-952 infected in C57BL/6 mouse assessed as log reduction in bacterial colony forming unit in feces at 20 mg/kg,po qd measured after 7 days of administration. In kind it is functional. Conditions: time 7 day. In outline: as §2
The test system of data set [11] is Enterococcus faecium. The data set can be described thus: Antibacterial activity against vancomycin-resistant Enterococcus faecium HM-952 infected in C57BL/6 mouse assessed as reduction in bacterial burden in feces at 20 mg/kg,po qd measured after 7 days of administration. In kind it is functional. Further details: scale not given: the % may be the effect or the level left. Conditions: time 7 day. In outline: as §2

The test system of data set [12] is Enterococcus faecium. The data set can be described thus: Antibacterial activity against vancomycin-resistant Enterococcus faecium HM-952 infected in C57BL/6 mouse assessed as log reduction in bacterial colony forming unit in ileum at 20 mg/kg,po qd measured after 9 days of administration. Conditions: time 9 day. It counts as functional. The method in brief:
as §2

Data set [13] deals with Enterococcus faecium. As to the kind of experiment: Antibacterial activity against vancomycin-resistant Enterococcus faecium HM-952 infected in C57BL/6 mouse assessed as log reduction in bacterial colony forming unit in cecum at 20 mg/kg,po qd measured after 9 days of administration. In kind it is functional. Conditions: time 9 day. In outline: as §2
In data set [14] the test system is Enterococcus faecium. As to the kind of experiment: Antibacterial activity against vancomycin-resistant Enterococcus faecium HM-952 infected in C57BL/6 mouse assessed as reduction in bacterial burden in ileum at 20 mg/kg,po qd measured after 9 days of administration. Further details: scale not given: the % may be the effect or the level left. The settings on record: time 9 day. In kind it is functional. In outline: as §2

For data set [15], the system named is Enterococcus faecium. As to the kind of experiment: Antibacterial activity against vancomycin-resistant Enterococcus faecium HM-952 infected in C57BL/6 mouse assessed as reduction in bacterial burden in cecum at 20 mg/kg,po qd measured after 9 days of administration. It counts as functional. On the set-up: scale not given: the % may be the effect or the level left. Conditions: time 9 day. In outline: as §2

The nature of data set [16]: Permeability across apical to basolateral side in human Caco-2 cells assessed as drug recovery. In kind it is ADME, cell-based. Conditions: read-out: Drug recovery.
The nature of data set [17]: Apparent permeability across apical to basolateral side in human Caco2 cells. It counts as ADME, cell-based. Conditions: Caco-2. The method in brief:
as §1

Data set [18] can be described thus: Apparent permeability across basolateral to apical side in human Caco2 cells. It counts as ADME, cell-based. Conditions: Caco-2. The method in brief: as §1

Converted amounts (≈) assume the structure as drawn. The source made the active and inactive calls. No cut-off for these calls is given here. Bounds are passed on as bounds.

Consider `NS(=O)(=O)c1nnc(NC(=O)CCC2CCCCC2)s1`, for which, in data set [1], the solubility came out at 33 µM (≈ 10.5 µg/mL). The figures for the logD at 2.333 h in [2] and in data set [3] were 2.26 and 2.47, respectively. For the same compound, in data set [4], the efflux ratio was found to be 2.17. Further, in data set [5], the MIC came out at 0.03 mg/L (≈ 0.0942 µM). Besides, the Activity was found to be 1 log10CFU in data set [6]; 90% in [7] (time 3 day); 1.13 log10CFU in [8]; 92.6% in data set [9] (time 5 day); 2.16 log10CFU in [10]; 99.3% in data set [11]. Further, the Activity was found to be 1.13 log10CFU in data set [12], 1.57 log10CFU in [13], 94.1% in [14] and 97.3% in data set [15]. The recovery in [16] stood at 35%.
In the case of `CC(C)(C)CC(=O)Nc1nnc(S(N)(=O)=O)s1`, the solubility in data set [1] is > 200 µM. Moreover, the log distribution coefficient (logD) at 2.333 h in data set [2] is 1.36; in [3] it was 1.55. Further, the Papp A→B in data set [17] was found to be 37 nm/s. Besides, the Papp B→A in data set [18] was determined as 82 nm/s. In addition, in data set [4], the efflux ratio was 2.22. Further, the MIC in [5] turned out to be 0.03 mg/L (≈ 0.108 µM). Further, the Activity in data set [6] came to 1 log10CFU; in data set [7] (time 3 day), 90%; in data set [8], 1.13 log10CFU; in data set [9] (time 5 day), 92.6%; in data set [10] it was 2.16 log10CFU; in data set [11], 99.3%. Further, the Activity was 1.98 log10CFU in data set [12], 2.36 log10CFU in [13], 98.9% in data set [14] and 99.6% in data set [15]. For the same compound, the recovery in data set [16] was 80%.
Regarding `NS(=O)(=O)c1nnc(NC(=O)CN2CCOCC2)s1`, the concentration in solution in data set [1] (solubility) was 127 µM (≈ 39 µg/mL). The logD at 2.333 h was -1.38 in [2] and -0.97 in data set [3]. For the same compound, in data set [5], the MIC was 1 mg/L (≈ 3.25 µM). The Activity in data set [6] turned out to be 1 log10CFU; in data set [7] (time 3 day), 90%; in data set [8] it was 1.13 log10CFU; in [9] (time 5 day) it was 92.6%; in [10], 2.16 log10CFU; in data set [11], 99.3%. In addition, the Activity in [12] stood at 1.62 log10CFU; in data set [13] it was 1.92 log10CFU; in data set [14], 97.6%; in [15] it was 98.8%.
Turning to `CC(=O)Nc1nnc(S(N)(=O)=O)s1` [ACETAZOLAMIDE], the MIC in data set [5] stood at 1 mg/L (≈ 4.5 µM). The Activity in [6] was found to be 1 log10CFU; in [7] (time 3 day) it was 90%; in [10], 2.16 log10CFU; in [11], 99.3%; in data set [12], 2.59 log10CFU; in data set [13], 2.59 log10CFU. Also, the Activity in data set [14] and in data set [15] was 99.7% each time. Also, in data set [9] (time 5.0 day), the outcome was Active.
For the compound `CC(=O)NC[C@H]1CN(c2ccc(N3CCOCC3)c(F)c2)C(=O)O1` [LINEZOLID], in data set [5], the MIC was 1 mg/L (≈ 2.96 µM). In addition, the outcome in data set [7] (time 3.0 day) was Active. The Activity in data set [8] is 0.87 log10CFU; in data set [9] (time 5 day), 86.5%; in [10] it was 1.07 log10CFU; in [11], 91.5%.

The values are drawn from ChEMBL document CHEMBL5252663, “Evaluation of 1,3,4-Thiadiazole Carbonic Anhydrase Inhibitors for Gut Decolonization of Vancomycin-Resistant Enterococci” (ACS Med Chem Lett, 2023).
